Measurements from ChEMBL document CHEMBL3758104, “Reinvestigating Old Pharmacophores: Are 4-Aminoquinolines and Tetraoxanes Potential Two-Stage Antimalarials?” (J Med Chem, 2016).
pIC50: −log10 of the molar value. Active and inactive are the calls of the source. The calls are words filed in the database; no cut-off is given here.

Tests used:
[1] = Half life in human liver microsomes at 1 uM by LC-MS/MS analysis; assay type: ADME
[2] = system: Plasmodium berghei; test: Antimalarial activity against Plasmodium berghei ANKA infected in C57Bl6 mouse at 160 mg/kg/day, po measured on day 3 to 5 by Thompson test; assay type: functional
[3] = Selectivity index, ratio of IC50 for human HepG2 cells to IC50 for chloroquine susceptible Plasmodium falciparum D6; assay type: toxicity, cell-based; conditions: read-out: Ratio IC50
[4] = system: Plasmodium berghei; test: Antimalarial activity against sporozoite stage of Plasmodium berghei infected in human Huh7 cells assessed as inhibition of parasite infection pre-incubated for 24 hrs followed by parasite infection measured after 48 hrs by bioluminescence assay; assay type: functional, organism-based; conditions: Huh-7
[5] = system: Plasmodium falciparum; test: Antimalarial activity against chloroquine-susceptible Plasmodium falciparum D6 after 48 hrs by [3H]hypoxanthine incorporation assay; assay type: functional, organism-based
How it was run: (§1)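 P. falciparum D6 (Sierra I/UNC clone), W2 (Indochina I clone), TM91C235 (South-East Asian clone) cultured with compound; growth inhibition by [3H]hypoxanthine incorporation (modified Desjardins/Milhous method). Chloroquine, mefloquine, artemisinin as positive controls. IC50 in nM; technical triplicates, curve fits R2 0.96–1.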

[6] = system: Plasmodium falciparum; test: Antimalarial activity against chloroquine-resistant Plasmodium falciparum W2 after 48 hrs by [3H]hypoxanthine incorporation assay; assay type: functional, organism-based; how it was run: as §1
[7] = system: HepG2; test: Cytotoxicity against human HepG2 cells after 48 hrs by MTT assay; assay type: cell-based; conditions: HepG2, 48 h
[8] = Half life in mouse liver microsomes at 1 uM by LC-MS/MS analysis; assay type: ADME
[9] = Octanol-water partition coefficient, logP of the compound; assay type: physicochemical
[10] = biological target: hERG (KCNH2) (Homo sapiens, UniProt Q12809); test: Inhibition of human ERG expressed in CHO cells at 5 uM by patch plate method; assay type: cell-based; conditions: CHO cells that express human ERG
hERG (KCNH2), sequence (Q12809 whole entry): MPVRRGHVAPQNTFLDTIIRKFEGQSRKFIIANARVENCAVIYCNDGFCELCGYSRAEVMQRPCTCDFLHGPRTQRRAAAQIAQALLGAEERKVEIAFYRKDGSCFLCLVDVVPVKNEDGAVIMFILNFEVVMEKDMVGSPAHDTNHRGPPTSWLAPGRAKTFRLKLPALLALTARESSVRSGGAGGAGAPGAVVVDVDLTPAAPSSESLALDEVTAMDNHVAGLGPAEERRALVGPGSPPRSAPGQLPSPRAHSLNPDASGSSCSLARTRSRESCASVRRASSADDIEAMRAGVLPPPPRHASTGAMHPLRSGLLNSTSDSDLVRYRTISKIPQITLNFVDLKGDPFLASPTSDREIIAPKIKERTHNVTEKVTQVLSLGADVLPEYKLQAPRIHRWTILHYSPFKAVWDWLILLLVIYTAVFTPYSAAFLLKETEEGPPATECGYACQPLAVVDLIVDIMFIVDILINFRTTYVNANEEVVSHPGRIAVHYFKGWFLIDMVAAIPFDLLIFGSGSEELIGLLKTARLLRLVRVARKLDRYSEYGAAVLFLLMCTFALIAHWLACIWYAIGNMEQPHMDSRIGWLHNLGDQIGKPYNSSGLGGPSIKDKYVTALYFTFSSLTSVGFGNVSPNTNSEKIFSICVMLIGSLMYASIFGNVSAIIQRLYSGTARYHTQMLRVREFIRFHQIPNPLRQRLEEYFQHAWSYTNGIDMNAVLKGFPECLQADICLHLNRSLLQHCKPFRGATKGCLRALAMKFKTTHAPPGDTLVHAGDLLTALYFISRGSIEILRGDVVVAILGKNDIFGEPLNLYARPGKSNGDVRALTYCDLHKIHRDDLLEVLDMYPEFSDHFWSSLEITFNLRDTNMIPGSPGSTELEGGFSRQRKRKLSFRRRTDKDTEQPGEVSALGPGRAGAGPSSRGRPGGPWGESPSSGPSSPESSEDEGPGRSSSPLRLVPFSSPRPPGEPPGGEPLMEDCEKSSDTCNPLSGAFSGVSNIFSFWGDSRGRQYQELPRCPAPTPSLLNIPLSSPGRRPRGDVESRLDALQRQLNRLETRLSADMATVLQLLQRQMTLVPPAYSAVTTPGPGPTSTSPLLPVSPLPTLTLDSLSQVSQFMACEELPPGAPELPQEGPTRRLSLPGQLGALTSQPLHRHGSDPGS

[11] = system: Plasmodium berghei; test: Antimalarial activity against Plasmodium berghei ANKA infected in C57Bl6 mouse at 20 mg/kg/day, po on days 3 to 5 by Thompson test; assay type: functional
[12] = Inhibition of beta hematin formation measured as hemin equivalent after 18 hrs; assay type: physicochemical
How it was run: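 Hemin (16 mM in DMSO) mixed with compound at 0.125–5 mol equiv to hemin, plus water and 8 M acetate buffer pH 5.2, 25% DMSO final. Incubated 18 h at 37 °C. Pellet washed with DMSO, dissolved in 0.1 M NaOH, absorbance read at 405 nm (corrected at 670 nm) against a hemin calibration.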

[13] = system: Salmonella typhimurium; test: Mutagenic activity in Salmonella typhimurium TA98 at 500 ug/ml by Ames test in absence of S9 fractions; assay type: toxicity, organism-based; conditions: salmonella enterica subsp. enterica serovar typhimurium
How it was run: (§2)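 Ames test in Salmonella typhimurium TA98 and TA100 at 500 μg/mL, with and without S9.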

[14] = biological target: Voltage-gated inwardly rectifying potassium channel KCNH2 (Homo sapiens, UniProt Q12809); test: Inhibition of human ERG expressed in CHO cells by patch plate method; assay type: cell-based
Voltage-gated inwardly rectifying potassium channel KCNH2, sequence (Q12809 whole entry): as above

[15] = system: Plasmodium falciparum; test: Antimalarial activity against mutidrug resistant Plasmodium falciparum TM91C235 after 48 hrs by [3H]hypoxanthine incorporation assay; assay type: functional, organism-based; how it was run: as §1
[16] = system: Mus musculus; test: Toxicity in Plasmodium berghei ANKA infected C57Bl6 mouse at 160 mg/kg/day, po administered for 3 days measured 2 times a day for 31 days; assay type: organism-based; conditions: in vivo, 744 h
[17] = system: Plasmodium berghei; test: Antimalarial activity against Plasmodium berghei ANKA infected in C57Bl6 mouse assessed as reduction of parasitemia at 20 mg/kg/day, po administered for day 3 to 5 measured on day 6 by Thompson test; assay type: functional, organism-based
How it was run: (§3)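 Modified Thompson test: C57Bl6 female mice inoculated intraperitoneally on day 0 with 1×10^6 P. berghei ANKA-infected erythrocytes; compound suspended in 0.5% hydroxyethylcellulose–0.1% Tween 80, given orally once daily on days 3, 4 and 5 post infection. Parasitemia by Giemsa-stained thin tail-blood smears on days 0, 3, 6, 10, 13, 17, 20, 24, 27, 31. Cure = survival without parasitemia to day 31.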

[18] = system: Plasmodium berghei; test: Antimalarial activity against Plasmodium berghei ANKA infected in C57Bl6 mouse at 40 mg/kg/day, po on days 3 to 5 by Thompson test; assay type: functional
[19] = system: Salmonella typhimurium; test: Mutagenic activity in Salmonella typhimurium TA98 at 500 ug/ml by Ames test in presence of S9 fractions; assay type: toxicity, organism-based, S9 Fraction; conditions: salmonella enterica subsp. enterica serovar typhimurium; how it was run: as §2
[20] = system: Plasmodium berghei; test: Antimalarial activity against Plasmodium berghei ANKA infected in C57Bl6 mouse assessed as curative effect at 20 to 40 mg/kg/day, po administered for day 3 to 5 by Thompson test
[21] = system: Plasmodium berghei; test: Antimalarial activity against Plasmodium berghei ANKA infected in C57Bl6 mouse at 80 mg/kg/day, po measured on day 3 to 5 by Thompson test; assay type: functional
[22] = system: Salmonella typhimurium; test: Mutagenic activity in Salmonella typhimurium TA100 at 500 ug/ml by Ames test in absence of S9 fractions; assay type: toxicity, organism-based; conditions: salmonella enterica subsp. enterica serovar typhimurium; how it was run: as §2
[23] = system: Plasmodium berghei; test: Antimalarial activity against Plasmodium berghei ANKA infected in C57Bl6 mouse at 10 mg/kg/day, po on days 3 to 5 by Thompson test; assay type: functional
[24] = system: Plasmodium berghei; test: Antimalarial activity against Plasmodium berghei ANKA infected in po dosed C57Bl6 mouse administered on day 3 to 5 by Thompson test; assay type: functional; how it was run: as §3
[25] = system: Salmonella typhimurium; test: Mutagenic activity in Salmonella typhimurium TA100 at 500 ug/ml by Ames test in presence of S9 fractions; assay type: toxicity, organism-based, S9 Fraction; conditions: salmonella enterica subsp. enterica serovar typhimurium; how it was run: as §2
[26] = system: Plasmodium berghei; test: Antimalarial activity against sporozoite stage of Plasmodium berghei infected in human Huh7 cells assessed as remaining parasite infection at 5 uM pre-incubated for 24 hrs followed by parasite infection measured after 48 hrs by bioluminescence assay; conditions: Huh-7

With CC(CCNCC12CC3CC(CC(C3)C1)C2)Nc1ccnc2cc(Cl)ccc12 (stereo not drawn) the half-life at 1 µM [1] was 1 h, the MST [2] was >31 days and the selectivity ratio [3] was 305. The pIC50 [4] was 6.00, the pIC50 [5] was 8.00 and the pIC50 [6] was 8.00. The pIC50 [7] was 5.52, the half-life at 1 µM [8] was 1 h and the logP [9] was 3.85. It also gave an inhibition at 5 µM [10] of 11.7%, an MST [11] of 15.2 days and an IC50 [12] of 1.84 equiv. For the same molecule, the Activity [13] was “Non-toxic”, the pIC50 [14] was < 5.30 and the pIC50 [15] was 8.00. For the same molecule, the Activity [16] was “Non-toxic”, the Activity [17] was “Active” and the MST [18] was 17.2 days. For the same molecule, the Activity [19] was “Non-toxic”, the Activity [20] was “inactive” and the MST [21] was >31 days. For the same molecule, the Activity [22] was “Non-toxic”, the MST [23] was 13 days and the Activity [24] was “Dose dependent effect”. The MAC [24] was 10 mg/kg/day, the MCD [24] was 80 mg/kg/day and the Activity [25] was “Non-toxic”. It also gave a % infection at 5 µM [26] of 0.1%.
